Data taken from article PMC4484650 (Drug Design, Development and Therapy, 2015).
Several values for one entry are separate records, joined by “and”; a condition that tells them apart may be missing. Equal entries are not always repeated. Where two headings read alike, the source gives them in different places.

Key:
[1] = assay type: in vivo, human (healthy men); details: human
[2] = Rat plasma PK and plasma metabolite profile after oral [14C]-levomilnacipran; assay type: in vivo, Sprague Dawley rats
How it was run: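 Male Sprague Dawley rats were gavaged with 50 mg/kg [14C]-test compound. Aortic blood was drawn under isoflurane into lithium heparin, three rats per time, from 0.25 to 72 h (second study: 1–10 h). Plasma radioactivity was counted by liquid scintillation. Parent and N-desethyl metabolite were measured by LC–MS/MS (1–500 ng/mL), and conjugates after β-glucuronidase/sulfatase deconjugation. Cmax and AUC came from non-compartmental analysis.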

[3] = Human mass balance and urine metabolite profile; assay type: in vivo, human (healthy men); details: 60 mg, urine 0–120 hours
How it was run: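 Open-label single-centre study in healthy young men. Each took one oral 5 mL solution of 60 mg [14C]-test compound (3.7 MBq), about 30 min after starting breakfast. Urine was collected in intervals to 120 h and feces in 24-h intervals to 120 h. Radioactivity was read by liquid scintillation and reported as % of dose. Urinary analytes were measured by LC–MS/MS (1–5,000 ng/mL) before and after β-glucuronidase/sulfatase deconjugation (15 h, 37°C).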

[4] = Monkey mass balance and urine metabolite profile; assay type: in vivo, Macaca fascicularis monkeys; details: 30 mg/kg, urine 0–24 hours
[5] = Rat mass balance and urine metabolite profile; assay type: in vivo, Sprague Dawley rats; details: rat (Sprague Dawley), 50 mg/kg, urine 0–24 hours
How it was run: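 Sprague Dawley rats received 50 mg/kg [14C]-test compound by gavage in ultrapure water. Urine, feces and cage wash were collected from 3 males and 3 females pre-dose and at 0–8, 8–24, 24–48 and 48–72 h. A second study collected urine from 3 males to 24 h. Radioactivity was counted by liquid scintillation as % of dose. Urinary analytes were measured by LC–MS/MS (50–24,750 ng/mL), with and without deconjugation (15 h, 37°C).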

[6] = cited from earlier work; for half-life (T1/2): humans
plasma proteins = details: cited from earlier work
[7] = Sprague Dawley, rat, plasma, po, 50 mg/kg

**Q.** Which “Contribution to total radioactivity plasma exposure (area under the curve)” value ([1]; 60 mg oral) does the source give for `CCN(CC)C(=O)[C@@]1(c2ccccc2)C[C@H]1CN` [Levomilnacipran, levomilnacipran] here?
**A.** 45.1%

**Q.** And the “Contribution to total plasma radioactivity at peak plasma levels” value ([1]; from average peak plasma concentrations)?
**A.** 61.0%

**Q.** And the “Share of total plasma radioactivity” value ([1]; within 12 hours of dosing)?
**A.** 52.9%

**Q.** What about the AUC(0-inf) ([1]; male, plasma, po, 60 mg) of the same molecule?
**A.** 2090 ng·h/mL

**Q.** And the AUC(0-t) ([1]; male, plasma, po, 60 mg)?
**A.** 2060 ng·h/mL

**Q.** What about the Cmax ([1]; male, plasma, po, 60 mg) of the same molecule?
**A.** 179 ng/mL

**Q.** What about the Tmax ([1]; male, plasma, po, 60 mg) of the same molecule?
**A.** 2.75 h

**Q.** What about the half-life ([1]; male, plasma, po, 60 mg) of the same molecule?
**A.** 10.4 h

**Q.** What about the AUC(0-inf) [2, 7] of the same molecule?
**A.** 16600 ng·h/mL

**Q.** And the AUC(0-t) [2, 7]?
**A.** 16600 ng·h/mL

**Q.** And the Cmax [2, 7]?
**A.** 8060 ng/mL

**Q.** And the Tmax [2, 7]?
**A.** 0.5 h

**Q.** What about the “Share of circulating total radioactivity” value ([2]; male rats, 50 mg/kg oral) of the same molecule?
**A.** about 60%

**Q.** And the “Mean urinary excretion of compound” value [3]?
**A.** 58.4 % of administered dose

**Q.** What about the “Mean urinary excretion of compound” value ([3]; listed as levomilnacipran) of the same molecule?
**A.** 58.4 % of administered dose and 58 % of administered dose

**Q.** And the “Mean urinary excretion of compound” value [4]?
**A.** 35.5 % of administered dose

**Q.** What about the “Mean urinary excretion of compound” value [5] of the same molecule?
**A.** 40.2 % of administered dose

**Q.** With `CNCC[C@H](Oc1cccc2ccccc12)c1cccs1` [duloxetine] as the molecule, how does the “Urinary excretion as unchanged (parent) drug” value [6] read?
**A.** less than 1%

**Q.** What about the “half-life (T1/2)” value [6] of the same molecule?
**A.** 12 h

**Q.** What about the plasma protein binding (plasma proteins) of the same molecule?
**A.** greater than 90%

**Q.** With `COc1ccc(C(CN(C)C)C2(O)CCCCC2)cc1` (stereo not drawn) [venlafaxine] as the molecule, how does the “half-life (T1/2)” value [6] read?
**A.** 5 h

**Q.** What about the plasma protein binding (plasma proteins) of the same molecule?
**A.** 27%

**Q.** With `CCN(CC)C(=O)C1(c2ccccc2)CC1CN` (stereo not drawn) [milnacipran] as the molecule, how does the “half-life (T1/2)” value [6] read?
**A.** 8 h

**Q.** And the plasma protein binding (plasma proteins)?
**A.** 13%

**Q.** For `CN(C)CC(c1ccc(O)cc1)C1(O)CCCCC1` (stereo not drawn) [desvenlafaxine], which “Urinary excretion as unchanged (parent) drug” value [6] is on record?
**A.** 45%

**Q.** And the “half-life (T1/2)” value [6]?
**A.** 11 h

**Q.** What about the plasma protein binding (plasma proteins) of the same molecule?
**A.** 30%
